PfHsp90 yeast 2: growth inhibition of PfHsp90-expressing yeast, primary screen, antimalarial PfHsp90 inhibitor project, S. cerevisiae, BacTiter-Glo luminescence, single point, set 2. AID 504621, 2011. BacTiter-Glo ATP, 48 h; yeast lacking PDR1 and PDR3 efflux regulators. inhibition, % at 9.4 µM. 310,000 compounds, 0.32% hits;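 active means every replicate shows inhibition above about 80%, whatever the replicate mean, limit read from the data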;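 further: 0% = DMSO neutral controls and 100% = 20 µM radicicol positive controls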
CSC inhib: cancer stem cell viability inhibitors, primary screen, luminescence; AID 2717, 2010; cancer stem cell-like cells viability; inhibition, % at 7.5 µM; 300,000 compounds, 1.1% hits; in the data active means inhibition above about 75%; tested in HMLE shEcad cells
HIF act: HIF pathway transcriptional activators, primary screen, cell-based, U2OS HRE-luciferase, luminescence | U2OS HRE-luciferase reporter; normalized: DMSO 0%, desferrioxamine 100% | activation, % at 7.5 µM (by protocol) | 300,000 compounds, 0.32% hits;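 active means mean activation of at least 10% of the iron chelator positive control signal, with at least half of replicates also reaching 10%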
SKKanGAS inh: S. pyogenes SKKanGAS growth inhibitors in kanamycin, primary screen, streptokinase expression inhibitor project, SKKanGAS strain, BacTiter-Glo luminescence | 6 h | inhibition, % at 7.5 µM | 300,000 compounds, 1.3% hits | AID 1662, 2009;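 active means mean replicate score, as percent of positive control median, at least 50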;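 further: strain carries kanamycin resistance gene driven by streptokinase promoter and grows in 40 µg/ml kanamycin; loss of luminescence reflects streptokinase promoter inhibition or plain growth inhibition; 0% = median of DMSO wells and 100% = positive control at its reference dose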
T cruzi inh: inhibitors of intracellular T. cruzi growth, primary screen, luminescence, NIH3T3 host cells | T. cruzi beta-gal in NIH3T3, 90 h | inhibition, % (concentration not given with the values) | AID 1885, 2009 | 300,000 compounds, 1.4% hits;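 active means mean inhibition across valid replicates above about 55%, limit read from the data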;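 further: signal also drops with host cell toxicity which is not excluded here; 0% = plate median of DMSO wells and 100% = zero luminescence signal; higher percent means less beta-gal luminescence so fewer parasites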
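Read-out: Parasite load inhibition, % | Test system: Mouse NIH/3T3 fibroblasts infected with β-gal-expressing T. cruzi Tulahuen C4 | Amount: 5,000 cells/well | Medium: DMEM, 2% fetal bovine serum | Signal: GalScreen β-gal luminescence, detergent lysis, 60 min | Timing: 3 h attach, ≥90 h co-culture | Also added: Tulahuen C4 trypomastigotes, 5000/well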
Beta cell apopt: inhibitors of cytokine-induced beta cell apoptosis, primary screen, luminescence. AID 435005, 2010. INS-1E cytokine-induced death, ATP luminescence, 48 h; percent of positive-control rescue, neutral wells zero. protection from apoptosis, % (concentration not given with the values). 300,000 compounds, 0.8% hits;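 active means Every replicate reaches about 75%, or at least half do and their mean reaches it too, limit read from the data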;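 further: 0% = cytokine-treated negative control wells and 100% = positive control rescue; higher means more ATP so stronger rescue from cytokine killing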
Starred values were filed as active, the others as inactive; . = no result given. In the library only some 3.6% were active in any assay of this set; here they are far more common.

SMILES	PfHsp90 yeast 2	CSC inhib	HIF act	SKKanGAS inh	T cruzi inh	Beta cell apopt
O=C(CCc1nnc2ccc(NCc3ccco3)nn12)Nc1cccc(F)c1	10	-9	0	-3	9	-6
O=C(CCc1ccccc1)N[C@@H]1c2ccccc2CC[C@H]1OCc1ccccc1	-14	.	.	.	.	.
O=C(c1ccccc1)c1ccc(O)c(O)c1O	-2	.	.	.	.	.
O=C(CCl)N1c2ccccc2CCc2ccccc21	-4	-6	0	-1	71*	-11
CCN1CCCC1CNC(=O)c1ccc(Sc2ccc(F)cc2)c([N+](=O)[O-])c1 (stereo not drawn)	-58	79*	0	3	62*	-20
O=C(O)COCC(=O)N1CCCN(c2nccc(C(F)(F)F)n2)CC1	20	-4	0	-2	-1	-2
CCN(C(=O)COC(=O)Cc1c[nH]c2ccccc12)c1c(N)n(Cc2ccccc2)c(=O)[nH]c1=O	-1	0	0	12	-6	-9
COCCN(CC(=O)Nc1ccccc1C(F)(F)F)C(=O)/C=C/c1ccc2ccccc2n1	7	3	.	.	.	-7
COC(=O)Cc1cn(-c2ncc(C(F)(F)F)cc2Cl)c2ccccc12	-6	-9	0	13	22	-3
CN1CCN(Cc2cc(COCc3ccccc3)c3cccnc3c2O)CC1	18	1	221*	3	77*	-2
COc1ccccc1NC(NC(=O)c1cccnc1)C(Cl)(Cl)Cl (stereo not drawn)	3	-16	-1	-6	9	-1
CCCN1CCC(N(C)CCc2ccc(OC)c(OC)c2)CC1	-18	-1	0	8	56*	1
COc1ccc(NS(=O)(=O)c2cc(NC(=O)c3ccc(=O)[nH]n3)ccc2C)cc1	.	.	.	.	.	6
CC(C)c1ccc(COc2ccc(C(=O)N3CCOCC3)cc2)cc1	12	7	1	4	27	76*
Cc1ccc2[nH]c3c(=O)n(CC(=O)N4CC(C)CC(C)C4)ncc3c2c1 (stereo not drawn)	0	-17	-1	-2	5	-1
Cn1c(CNc2ccc(Cl)cc2)nc2ccccc21	-4	58	3	4	-3	-11
CC1CCCN(S(=O)(=O)c2ccc(C(=O)Nc3nnc(-c4ccccn4)o3)cc2)C1 (stereo not drawn)	-18	26	0	6	-14	-25
CC(C)(C)c1ccc(Oc2ccc(NC(=O)c3cccs3)cn2)cc1	-7	84*	-1	20	14	18
CCn1c(N2CCN(S(=O)(=O)CC)CC2)nc2ccccc21	.	-9	-1	-3	-9	4
Cc1ccc(-n2nc3c(=O)n(CC(=O)NCc4ccccc4)nc(C)c3c2C)cc1	-5	-10	89*	1	-6	.
c1ccc(-c2ccc(-n3ccnc3)cc2)cc1	3	-8	.	0	56*	-5
Cc1c(C(=O)Nc2nc3ccccc3[nH]2)oc2ccc(Br)cc12	-34	-6	1	79*	56*	12
Clc1cc(/C=N\NC2=NCCN2)cc(Cl)n1	.	-16	0	-2	70*	-7
Cc1ccc(-c2nc3ccccc3[nH]2)cc1NC(=O)c1sc2cc(Cl)ccc2c1Cl	-12	5	2	8	60*	3
CC(C)(C)NC(=S)NNC(=O)[C@H]1C[C@@H]1c1ccccc1	5	-7	2	0	-23	-2
SMILES	PfHsp90 yeast 2	CSC inhib	HIF act	SKKanGAS inh	T cruzi inh	Beta cell apopt
c1cncc(-c2nc(N3CCOCC3)c3c4c(sc3n2)CCC4)c1	-10	7	0	-4	15	6
O=C(O)c1ccccc1NC(c1ccccc1)c1ccc2cccnc2c1O (stereo not drawn)	121*	.	.	.	.	.
CCOc1ccc(S(=O)(=O)n2ccnc2C)cc1	.	-3	1	-2	-18	.
CN1CCN(C2=Cc3cc(Cl)ccc3Sc3cc(F)ccc32)CC1	-5	113*	-4	90*	38	.
CC(=O)OC1C(=O)N(Cc2ccccc2)C1c1ccc(C)cc1 (stereo not drawn)	-7	.	.	.	.	.
COc1cccc(C(=O)NC2CCN(C(=O)N3c4ccccc4Sc4ccccc43)CC2)c1	-8	36	0	42	70*	12
Cc1ccc(S(=O)(=O)N[C@H](C(=O)NC2CCC(C)CC2)C(C)C)cc1 (stereo partly drawn)	-1	-10	.	.	.	4
Cc1cc(C(=O)N(C)CC2CCCN(CCc3ccc(F)cc3)C2)c(C)o1 (stereo not drawn)	7	13	1	-1	56*	6
Fc1ccc(NC(=S)Nc2ccc(F)c(Cl)c2)cc1Cl	-15	2	3	64*	35	37
Cc1cccc(NC(=O)CCN2CCN(C/C=C/c3ccccc3)CC2)c1	-8	19	0	3	41	3
NC(N)=N/N=C/c1cccc(Cl)c1Cl	7	1	-1	19	55*	12
CC(=O)Oc1ccc(-c2csc(Nc3ccc(Cl)cn3)n2)cc1	-65	95*	2	34	39	.
O=C(c1cccc(S(=O)(=O)N2CCN(c3ccc(F)cc3)CC2)c1)N1CCCC(C(F)(F)F)C1 (stereo not drawn)	4	9	1	-1	18	.
CSc1ccc(CN(C)CCc2ccccn2)cc1	5	1	-3	-1	59*	.
CCOC(=O)C1(CCOc2ccccc2)CCN(C(=O)CCSC)CC1	-9	-2	0	0	-6	-2
Cc1ccccc1Sc1ccc(N)cn1	.	2	0	3	10	.
COc1cc(C2c3cc4c(cc3C(OC3OC5COC(c6cccs6)OC5C(O)C3O)C3COC(=O)C23)OCO4)cc(OC)c1O (stereo not drawn)	2	101*	9	42	33	94*
Nc1nonc1-n1nnc(C(=O)N/N=C/c2cc(Br)ccc2O)c1CNc1ccccc1	40	97*	7	108*	59*	97*
CC(C)(C)C(=O)Nc1nnc(-c2ccncc2)o1	-18	3	0	-6	-4	-9
Cc1nn(-c2ccccc2)c(C)c1/C=N/NC(=O)c1cc(-c2ccc(Cl)s2)[nH]n1	.	69	-1	59*	16	-1
CCOc1cc(/C=N/NC(=O)Cc2ccc(C(F)(F)F)cc2[N+](=O)[O-])c(Br)cc1OC	.	34	-1	4	3	17
